This is an account of results in paper PMC2194103 (The Journal of Experimental Medicine, 2002).

Test [1] deals with peripheral CD4+ T cells of the 1B6 transgenic mouse. Put plainly: Proliferation of naive ex-vivo 1B6 TCR transgenic T cells. Conditions: LNCs from 1B6 TCR transgenic mouse, [3H]thymidine added after 48 h; Fig. 1. The class given is cell-based. Put shortly: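 Lymph node cells from a 1B6 TCR transgenic mouse were stimulated in culture with different peptide ligands. Per the general proliferation method, cultures were run in triplicate. After 48 h, [3H]thymidine (1 μCi/well) was added for the final 16 h before harvest. Incorporation was read by scintillation counting.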

In test [2] the target is T1, I-A^s (Mus musculus, UniProt P06345+P14437).
T1 sequence (P14437 1-233): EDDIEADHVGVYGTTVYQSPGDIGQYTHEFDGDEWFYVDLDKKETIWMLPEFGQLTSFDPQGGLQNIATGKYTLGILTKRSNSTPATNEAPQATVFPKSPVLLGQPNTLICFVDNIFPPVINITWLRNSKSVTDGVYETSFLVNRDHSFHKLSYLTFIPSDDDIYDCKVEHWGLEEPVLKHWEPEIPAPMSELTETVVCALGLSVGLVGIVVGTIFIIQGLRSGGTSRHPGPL
T1 sequence (P06345 28-263): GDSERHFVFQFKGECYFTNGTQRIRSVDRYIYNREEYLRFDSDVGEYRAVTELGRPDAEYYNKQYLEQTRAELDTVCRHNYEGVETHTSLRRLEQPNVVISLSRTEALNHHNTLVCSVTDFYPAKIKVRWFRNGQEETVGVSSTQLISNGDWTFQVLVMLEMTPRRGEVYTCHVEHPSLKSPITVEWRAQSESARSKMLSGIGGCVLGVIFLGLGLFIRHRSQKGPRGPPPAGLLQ
The settings on record: binding to I-A^s relative to W144 (1.0); cited from earlier work.

Test [3] has as its system Q1.1B6 T cell clone. The settings on record: representative experiment; cited from earlier work.
Test [4] has as its system CD4+ 1B6 Rag2−/− T cell lines. The test is described as follows: Cytokine ELISA on 1B6 T cell lines. The test is classed as cell-based, mouse. Conditions: supernatants after 40 h, Fig. 3.

As to HSLGKQLGHPDKF [Ligand Q144], the “Stimulatory potential for proliferation (hierarchy of response)” value (shortened to “Stimulatory potential for proliferation”) in test [1] is recorded as “agonist”. The “Relative MHC binding” value in test [2] is recorded as 0.6. Besides, in test [3], the “Cytokine IFN-γ” value is on record as 9,052 pg/ml, the “Cytokine IL-2” value was <50 pg/mL, the “Cytokine IL-4” value was 200 pg/mL and the “Cytokine TNF-α” value was <50 pg/mL.
Consider HSLGKLLGHPDKF [Ligand L144], for which the “Stimulatory potential for proliferation” value in test [1] is listed as “superagonist ligand”. Further, the “Secretion of IL-2 by desensitized cells” value in test [4] was “selectively blunted”. In addition, the “Relative MHC binding” value in test [2] was 0.8. Besides, in test [3], the “Cytokine IL-4” value is 390 pg/mL and the “Cytokine TNF-α” value is 420 pg/mL.
For the sequence “HSLGKWLGHPDKF [Ligand W144, reference compound]”, the “Stimulatory potential for proliferation” value in test [1] is given as “weaker ligand”. Moreover, the “Relative MHC binding” value in test [2] was 1.0. In test [3], the “Cytokine IFN-γ” value is 420 pg/mL, the “Cytokine IL-2” value is <50 pg/mL, the “Cytokine IL-4” value was <50 pg/mL and the “Cytokine TNF-α” value was <50 pg/mL.
